Data taken from PubChem BioAssay.
Records with an inconclusive call do not appear.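 The calls were made as follows, unless noted: active = cell viability at or below a set limit in both duplicate runs, the limit being the all-compound median minus 4 SD (cut at about 23% in these data, passing the limit was not always enough); inconclusive = no clear call, values can overlap the other calls; inactive = the rest.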

Tests used:
[1] = S. cerevisiae growth inhibition in permissive medium (OD615), pilot counter-assay for S. cerevisiae lifespan shortening project, permissive growth control (AID 705;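 active = growth inhibition above 25% in both replicates, a cutoff set 3 SD above the mean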); conditions: OD615, 24 h, at 10 µM, stronger effect = higher value
Summary of the method: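 Material: engineered DeaD yeast; compound dosing: one dose 10 µM, DMSO 0.25% final; measure: yeast growth inhibition indicated by reduced 24 h OD615; detection: OD615 turbidity read; incubation: cells pre-grown 4 h, then 24 h compound exposure, 30 °C humidified; medium: permissive synthetic complete medium with raffinose and galactose carbon sources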

[2] = S. cerevisiae growth inhibition in restrictive medium, OD615, pilot screen, restrictive growth control, yeast lifespan reduction project (AID 706;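 active = growth inhibition above a set limit, 3 SD over mean compound inhibition, in both replicates, cut at about 43% in these data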;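 also: modified DeaD lifespan yeast strain shifted to restrictive glucose medium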); conditions: OD615, 48 h, at 10 µM, stronger effect = higher value
Summary of the method: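 material = engineered S. cerevisiae DeaD strain | medium = glucose-based CSMM-D restrictive medium | times = 4 h pre-incubation, 48 h exposure at 30 °C | technique = OD615 absorbance reading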

[3] = doxorubicin toxicity protection in MRP-1 cells – H69AR cells, CellTiter-Glo, duplicate, MRP-1 activator project, pilot screen (AID 807;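 active = viability increase at or above a cutoff of the median across tested compounds plus 3 SD, cut at about 8.5% in these data, passing the limit was not always enough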;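 also: compound pretreatment 18-22 h then 72 h combined with doxorubicin; 0% = doxorubicin alone and 100% = vehicle without doxorubicin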); conditions: H69AR viability with doxorubicin, CellTiter-Glo luminescence; at 10 µM; stronger effect = higher value
[4] = viability of HCT116 without oncogenic beta-catenin – human colon tumor cells, pilot screen (AID 823); conditions: HCT116 beta-catenin knockout viability, CellTiter-Glo, 60 h; at 10 µM; stronger effect = lower value;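 also: 0% = wells killed by 20 µM Hyamine and 100% = untreated DMSO cell wells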
[5] = viability of PTEN-null HCT116 cells – cell-based, HCT116 clonal line, CellTiter-Glo, pilot screen (AID 824;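 active = viability at or below 27.92% in each of two runs, the all-compound median minus 4 SD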;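 also: 0% = 20 µM Hyamine control and 100% = vehicle cell control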); conditions: HCT116 PTEN-deleted viability, 60 h, at 10 µM, stronger effect = lower value
[6] = RAM pathway blockade in budding yeast – dse1pr::URA3 reporter, 5-FOA selection, pilot screen (AID 869;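 active = inhibition over a set limit, the all-compound mean plus 3 SD, in both replicate runs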;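 also: 0% = DMSO wells with no growth and 100% = 10 µM 1-NA-PP1 with full growth; RAM network block rescues cells from 5-FOA so hits raise OD615 growth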); conditions: S. cerevisiae dse1pr::URA3 5-FOA growth, OD615, 2 d; at 10 µM; stronger effect = higher value; strain carries analog-sensitive mutant Cbk1 kinase
[7] = RAM signaling pathway blockade in yeast – S. cerevisiae, Pdr1DBD-CYC8 efflux-inhibited sensitized strain, primary screen (AID 1298;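 active = RAM network inhibition above 8.4% in each of two replicates, 3 SD over the compound average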;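 also: 0% = DMSO untreated cells without growth and 100% = 10 µM 1-NA-PP1 full growth; higher means more yeast growth rescued from 5-FOA killing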); conditions: S. cerevisiae cbk1-as DSE1-URA3 strain, 5-FOA growth OD615, 2 d; at 50 µM; stronger effect = higher value

Cc1nn(-c2ccccc2)c(Cl)c1C(=O)Nc1c(C)n(C)n(-c2ccccc2)c1=O
inactive: growth inhibition [1] -9% | growth inhibition [2] -23% | viability increase [3] -0.99% | viability [4] 102% | viability [5] 94.3% | inhibition [6] 0.935% | RAM network inhibition [7] 3.15%

CC(=O)N1CCc2cc(C(=O)CN3CCCN(Cc4ccc(F)cc4)C3)ccc21
inactive: growth inhibition [1] 4.55% | growth inhibition [2] 9.21% | viability increase [3] -1.12% | viability [4] 102% | viability [5] 95.8% | inhibition [6] 1.48% | RAM network inhibition [7] 2.92%

C1CCC2(CC1)C1=C(CCCC1)Nc1nnnn12
inactive: growth inhibition [1] -4.35% | growth inhibition [2] 1.16% | viability increase [3] -1.07% | viability [4] 93.5% | viability [5] 87.8% | inhibition [6] 2.16% | RAM network inhibition [7] 5.77%

c1csc(CCNc2ncnc3sc4c(c23)CCC4)c1
inactive: growth inhibition [1] -5.19% | growth inhibition [2] 13.9% | viability increase [3] -5.93% | viability [4] 39.9% | viability [5] 50.1% | inhibition [6] 0.385% | RAM network inhibition [7] -0.9%

CCOC(=O)C1CCCN(C(=O)c2ccc(CNc3c(N4CCC(C)CC4)c(=O)c3=O)cc2)C1 (configuration not stated)
inactive: growth inhibition [1] -16.1% | growth inhibition [2] -24.3% | viability increase [3] 0.29% | viability [4] 102% | viability [5] 98.9% | inhibition [6] 2.57% | RAM network inhibition [7] 4.84%

CCN(CC)C(=O)CCCOc1ccc(Cl)cc1Cl
inactive: growth inhibition [1] -2.5% | growth inhibition [2] -0.045% | viability increase [3] 0.07% | viability [4] 76.7% | viability [5] 83.9% | inhibition [6] -0.905% | RAM network inhibition [7] 0.45%

O=C(CCCCC(=O)N1CCN(c2ccccc2)CC1)N1CCN(c2ccccc2)CC1
inactive: growth inhibition [1] -2.23% | growth inhibition [2] 8.9% | viability increase [3] 0.82% | viability [4] 94.6% | viability [5] 86% | inhibition [6] 1.74% | RAM network inhibition [7] -0.46%

COc1cc(C2C(C#N)=C(C)NC3=C2C(=O)CC(C)(C)C3)ccc1OCCO (configuration not stated)
inactive: growth inhibition [1] -9.96% | growth inhibition [2] -14.6% | viability increase [3] -0.94% | viability [4] 97.8% | viability [5] 104% | inhibition [6] 1.43% | RAM network inhibition [7] 3.55%

CC(C)N(C(=O)CSc1nc2c([nH]1)c(=O)n(C)c(=O)n2C)c1ccccc1
inactive: growth inhibition [1] -4.33% | growth inhibition [2] -12.7% | viability increase [3] 1.94% | viability [4] 106% | viability [5] 102% | inhibition [6] 1.22% | RAM network inhibition [7] 6.3%

COc1ccc(OC)c2sc(NC(=O)c3ccc(S(=O)(=O)N(C)C)cc3)nc12
inactive: growth inhibition [1] -19.3% | growth inhibition [2] -17.2% | viability increase [3] -5.45% | viability [4] 72.9% | viability [5] 68.9% | inhibition [6] 3.56% | RAM network inhibition [7] 6.48%

O=C(CN1CCOc2ccccc21)N1CCN(c2cccc(Cl)c2)CC1
inactive: growth inhibition [1] 6% | growth inhibition [2] 18.6% | viability increase [3] -4.17% | viability [4] 84.1% | viability [5] 84.4% | inhibition [6] 2.77% | RAM network inhibition [7] 4.14%

CCOC(=O)N1CCC(N2CC34C=CC(O3)C(C(=O)Nc3ccc(C)cc3)C4C2=O)CC1 (configuration not stated)
inactive: growth inhibition [1] -0.385% | growth inhibition [2] -0.16% | viability increase [3] 1.43% | viability [4] 100% | viability [5] 102% | inhibition [6] 1.33% | RAM network inhibition [7] 2.54%

CCCn1c(CN2CCN(C(=O)c3ccco3)CC2)nc2c1c(=O)n(C)c(=O)n2C
inactive: growth inhibition [1] -14.1% | growth inhibition [2] -25.5% | viability increase [3] -1.84% | viability [4] 97% | viability [5] 93.8% | inhibition [6] 0.34% | RAM network inhibition [7] 2.82%

Cc1ccc(OCCSc2cc(C)nc(N)n2)cc1
inactive: growth inhibition [1] -3.51% | growth inhibition [2] -3.22% | viability increase [3] 0.4% | viability [4] 95.6% | viability [5] 96% | inhibition [6] 1.12% | RAM network inhibition [7] 0.05%

COC(=O)C1C2C=CC3(CN(c4cccc(Cl)c4)C(=O)C13)O2 (configuration not stated)
inactive: growth inhibition [1] -11.2% | growth inhibition [2] -8.25% | viability increase [3] -1.38% | viability [4] 107% | viability [5] 99.5% | inhibition [6] 1.06% | RAM network inhibition [7] 5.74%

COc1ccc(OCCNS(=O)(=O)c2ccccc2)cc1
inactive: growth inhibition [1] -18.1% | growth inhibition [2] -18.5% | viability increase [3] 0.87% | viability [4] 94.5% | viability [5] 97.2% | inhibition [6] 0.965% | RAM network inhibition [7] 1.42%

COc1cccc(C2c3c(oc4ccc(F)cc4c3=O)C(=O)N2CCCN2CCOCC2)c1 (configuration not stated)
inactive: growth inhibition [1] -9.58% | growth inhibition [2] -6.59% | viability increase [3] -1.59% | viability [4] 105% | viability [5] 105% | inhibition [6] 1.25% | RAM network inhibition [7] 4.33%

COc1cccc(NC(=O)Cn2cc3c(n2)CCCCC3)c1
inactive: growth inhibition [1] -10% | growth inhibition [2] -7.44% | viability increase [3] 0.07% | viability [4] 98.2% | viability [5] 92% | inhibition [6] 1.66% | RAM network inhibition [7] 6.31%

COc1ccc(OC)c(C2C(C(N)=O)=C(C)Nc3nc(CCCO)nn32)c1 (configuration not stated)
inactive: growth inhibition [1] -12.9% | growth inhibition [2] -20.6% | viability increase [3] 0.09% | viability [4] 97.3% | viability [5] 95.6% | inhibition [6] 1.61% | RAM network inhibition [7] 5.21%

Cc1ccc(-n2nc(C)c3c2OC(N)=C(C#N)C3c2cccs2)cc1 (configuration not stated)
inactive: growth inhibition [1] -14.8% | growth inhibition [2] -26.3% | viability increase [3] -3.41% | viability [4] 90.5% | viability [5] 88.5% | inhibition [6] 1.91% | RAM network inhibition [7] 0.52%

O=C(NC(Cc1ccc2c(c1)OCO2)C(=O)N1CCCC1C(=O)O)c1ccccc1 (configuration not stated)
inactive: growth inhibition [1] -2.82% | growth inhibition [2] 0.59% | viability increase [3] 0.05% | viability [4] 95.1% | viability [5] 98.1% | inhibition [6] 0.125% | RAM network inhibition [7] 6.49%

COc1cc(Cl)c(S(=O)(=O)NCc2cccnc2)cc1Cl
inactive: growth inhibition [1] -9.13% | growth inhibition [2] -9.08% | viability increase [3] 0.38% | viability [4] 99.5% | viability [5] 97.3% | inhibition [6] 0.745% | RAM network inhibition [7] 4.73%

Cc1ccc(Cl)cc1N1CCN(C(=O)C2CCC(=O)N2C(C)C)CC1 (configuration not stated)
inactive: growth inhibition [1] -2.15% | growth inhibition [2] -5.95% | viability increase [3] 2.45% | viability [4] 93.6% | viability [5] 85.8% | inhibition [6] -0.505% | RAM network inhibition [7] 5.7%

O=C(O)C1C(c2ccccc2)C(C(=O)OCc2ccco2)C1c1ccccc1 (configuration not stated)
inactive: growth inhibition [1] -15.4% | growth inhibition [2] -14.6% | viability increase [3] -3.32% | viability [4] 89.5% | viability [5] 88.3% | inhibition [6] 0.645% | RAM network inhibition [7] 6.05%

CCOC(=O)c1c(C)oc2ccc(OC(=O)N3CCOCC3)cc12
inactive: growth inhibition [1] -16.1% | growth inhibition [2] 0.815% | viability increase [3] -1.36% | viability [4] 93.8% | viability [5] 89.6% | inhibition [6] 0.115% | RAM network inhibition [7] 0.98%

CCSC(C)CC1CC(=O)CC(=O)C1 (configuration not stated)
inactive: growth inhibition [1] -11.7% | growth inhibition [2] 6.03% | viability increase [3] 0.29% | viability [4] 94% | viability [5] 89.9% | inhibition [6] 1.39% | RAM network inhibition [7] 2.13%

Cn1c(=NC(=O)C2CC2)sc2cc(F)cc(F)c21
inactive: growth inhibition [1] -0.79% | growth inhibition [2] 8.89% | viability increase [3] -4.58% | viability [4] 91.3% | viability [5] 92.6% | inhibition [6] 1.81% | RAM network inhibition [7] 7.52%

C=CCOc1ccc(C2c3c(oc4ccccc4c3=O)C(=O)N2c2ccccn2)cc1OCC (configuration not stated)
inactive: growth inhibition [1] -13.9% | growth inhibition [2] -10.5% | viability increase [3] -5.39% | viability [4] 77.9% | viability [5] 74.6% | inhibition [6] 2.57% | RAM network inhibition [7] 6.03%

CC(C)(C)c1ccc(S(=O)(=O)N2CCN(CCC#N)CC2)cc1
inactive: growth inhibition [1] -8.29% | growth inhibition [2] -2.35% | viability increase [3] -2.4% | viability [4] 100% | viability [5] 96.3% | inhibition [6] 0.88% | RAM network inhibition [7] 4.27%

Cc1ccnc(NC2c3ccccc3C(=O)N2Cc2ccccc2Cl)c1 (configuration not stated)
inactive: growth inhibition [1] 4.26% | growth inhibition [2] 2.1% | viability increase [3] -3.54% | viability [4] 73% | viability [5] 86.8% | inhibition [6] 2.44% | RAM network inhibition [7] 3.54%

O=C(c1nnc(Cc2ccc(Cl)cc2)o1)N1CCc2ccccc2C1
inactive: growth inhibition [1] -7.83% | growth inhibition [2] 7.34% | viability increase [3] 3.24% | viability [4] 103% | viability [5] 107% | inhibition [6] 0.135% | RAM network inhibition [7] 4.39%

CCCNC(=O)CS(=O)Cc1nc(-c2cccc(OC)c2)oc1C (configuration not stated)
inactive: growth inhibition [1] -6.84% | growth inhibition [2] -0.045% | viability increase [3] -2.3% | viability [4] 96.6% | viability [5] 95.2% | inhibition [6] 1.2% | RAM network inhibition [7] -0.38%

COC(=O)c1ccc(/C=N/n2cnnc2)cc1
inactive: growth inhibition [1] -10.3% | growth inhibition [2] -20% | viability increase [3] -1.44% | viability [4] 101% | viability [5] 89.3% | inhibition [6] 0.79% | RAM network inhibition [7] 4.48%

Cc1ccc(N2C(=O)c3ccc(C(=O)N4CCN(c5ccccc5F)CC4)cc3C2=O)cc1
inactive: growth inhibition [1] -4.5% | growth inhibition [2] -2.21% | viability increase [3] -1.97% | viability [4] 90.5% | viability [5] 90% | inhibition [6] 1.33% | RAM network inhibition [7] 4.71%

O=C1C(=O)N(CCCn2ccnc2)C(c2cccnc2)/C1=C(/O)c1ccc(Cl)cc1 (configuration not stated)
inactive: growth inhibition [1] -11.6% | growth inhibition [2] -4.88% | viability increase [3] -0.32% | viability [4] 97.2% | viability [5] 98.6% | inhibition [6] 0.905% | RAM network inhibition [7] 1.1%

O=C(COc1ccccc1)NCc1nnc(SCC(=O)Nc2nccs2)n1-c1ccccc1
inactive: growth inhibition [1] -10.1% | growth inhibition [2] -4.89% | viability increase [3] -1.46% | viability [4] 101% | viability [5] 101% | inhibition [6] 2.13% | RAM network inhibition [7] 4.48%
